Experimental data as given in ChEMBL document CHEMBL1132587, “Synthesis and serotonergic activity of 3-[2-(pyrrolidin-1-yl)ethyl]indoles: potent agonists for the h5-HT1D receptor with high selectivity over the h5-HT1B receptor” (J Med Chem, 1999).
Several values for one entry are separate records, joined by “and”; a condition that tells them apart may be missing. Identical values can stand only once.

Assays:
[1] = molecular target: T1, 5-hydroxytryptamine receptor 1B (Homo sapiens, UniProt P28222); experiment: Displacement of [3H]5-HT binding from the cloned human 5-hydroxytryptamine 1B receptor stably expressed in CHO cells; type: cell-based
[2] = molecular target: T2, 5-hydroxytryptamine receptor 1D (Homo sapiens, UniProt P28221); experiment: Stimulation of [35S]GTP-gamma-S, binding in CHO cells expressing the 5-hydroxytryptamine 1D receptor; type: functional, cell-based
[3] = molecular target: T2, 5-hydroxytryptamine receptor 1D; experiment: Displacement of [3H]5-HT binding from the cloned human 5-hydroxytryptamine 1D receptor stably expressed in CHO cells; type: cell-based
[4] = molecular target: T3, 5-hydroxytryptamine receptor 1A (Homo sapiens, UniProt P08908); experiment: Affinity of compound towards 5-hydroxytryptamine 1A receptor was evaluated using radioligand binding technique
T3 sequence (P08908 whole entry): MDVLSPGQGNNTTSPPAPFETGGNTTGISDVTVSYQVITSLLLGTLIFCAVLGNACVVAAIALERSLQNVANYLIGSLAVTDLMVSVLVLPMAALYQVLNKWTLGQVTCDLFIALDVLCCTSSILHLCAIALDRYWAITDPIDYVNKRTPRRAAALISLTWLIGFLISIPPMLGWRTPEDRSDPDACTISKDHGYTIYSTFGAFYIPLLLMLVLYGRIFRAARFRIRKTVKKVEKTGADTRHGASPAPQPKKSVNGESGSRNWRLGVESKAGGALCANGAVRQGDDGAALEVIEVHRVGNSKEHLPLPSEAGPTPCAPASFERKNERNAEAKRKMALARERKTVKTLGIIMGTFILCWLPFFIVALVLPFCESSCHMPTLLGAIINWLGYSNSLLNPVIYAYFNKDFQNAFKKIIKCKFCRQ

Rattus norvegicus [5] = experiment: Hepatic portal vein plasma concentration after oral administration; type: functional, organism-based
Procedure, shortened: (§1)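 Fasted (≥12 h) rats, ~300 g, given 3 mg/kg orally in aqueous formulation (5 mL/kg); four rats per time point, isoflurane anaesthesia, hepatic portal vein blood at 0.5 or 2 h; plasma extracted (liquid-liquid or solid-phase) and analysed by reversed-phase HPLC with UV or fluorescence detection.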

[6] = molecular target: T1, 5-hydroxytryptamine receptor 1B; experiment: Affinity of compound towards 5-hydroxytryptamine 1B receptor was evaluated using radioligand binding technique
[7] = molecular target: T2, 5-hydroxytryptamine receptor 1D; experiment: Affinity of compound towards 5-hydroxytryptamine 1D receptor was evaluated using radioligand binding technique
Rattus norvegicus [8] = experiment: Hepatic portal vein plasma concentration after administration; type: functional, organism-based; procedure, shortened: as §1
[9] = molecular target: 5-hydroxytryptamine receptor 2A (Rattus norvegicus) (UniProt P14842); experiment: Affinity of compound towards rat 5-hydroxytryptamine 2A receptor was evaluated using radioligand binding technique
Sequence of 5-hydroxytryptamine receptor 2A (Rattus norvegicus) (P14842 whole entry, looked up): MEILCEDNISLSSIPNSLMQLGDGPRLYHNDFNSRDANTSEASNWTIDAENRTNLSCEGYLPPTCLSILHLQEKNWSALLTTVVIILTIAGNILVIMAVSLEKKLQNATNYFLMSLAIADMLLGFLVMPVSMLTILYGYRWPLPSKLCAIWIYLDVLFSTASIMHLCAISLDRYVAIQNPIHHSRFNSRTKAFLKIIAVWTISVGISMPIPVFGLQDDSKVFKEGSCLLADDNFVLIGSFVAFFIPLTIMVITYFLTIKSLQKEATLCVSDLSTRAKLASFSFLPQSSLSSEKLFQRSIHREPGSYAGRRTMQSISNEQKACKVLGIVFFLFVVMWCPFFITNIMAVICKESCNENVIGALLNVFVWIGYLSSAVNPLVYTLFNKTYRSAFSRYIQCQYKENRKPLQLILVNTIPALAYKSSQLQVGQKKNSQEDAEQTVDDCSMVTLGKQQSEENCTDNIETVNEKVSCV

T1 sequence (P28222 whole entry): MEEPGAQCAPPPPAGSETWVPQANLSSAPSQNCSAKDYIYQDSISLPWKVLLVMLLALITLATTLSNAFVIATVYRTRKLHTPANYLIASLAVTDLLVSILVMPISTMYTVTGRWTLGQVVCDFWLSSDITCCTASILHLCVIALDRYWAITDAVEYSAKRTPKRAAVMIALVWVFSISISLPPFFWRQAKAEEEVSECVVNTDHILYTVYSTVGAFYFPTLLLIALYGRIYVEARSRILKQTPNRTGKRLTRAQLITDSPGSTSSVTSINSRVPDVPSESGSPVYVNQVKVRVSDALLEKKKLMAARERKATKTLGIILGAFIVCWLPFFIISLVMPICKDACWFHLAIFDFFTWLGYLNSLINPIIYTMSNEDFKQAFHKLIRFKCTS
T2 sequence (P28221 whole entry): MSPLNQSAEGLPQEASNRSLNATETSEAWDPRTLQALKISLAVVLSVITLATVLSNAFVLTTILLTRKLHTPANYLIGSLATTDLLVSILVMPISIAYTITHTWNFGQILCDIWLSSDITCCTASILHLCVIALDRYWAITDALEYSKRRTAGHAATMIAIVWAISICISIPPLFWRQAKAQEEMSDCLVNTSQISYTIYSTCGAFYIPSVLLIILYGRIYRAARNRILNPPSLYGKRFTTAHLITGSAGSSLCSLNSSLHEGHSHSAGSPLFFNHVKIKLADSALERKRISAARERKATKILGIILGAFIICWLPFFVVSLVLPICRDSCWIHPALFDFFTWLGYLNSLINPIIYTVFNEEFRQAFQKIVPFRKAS

Structure (SMILES) | IC50 [1] [nM] | EC50 [2] [nM] | IC50 [3] [nM] | also measured
O[C@@H]1CCN(CCc2c[nH]c3ccc(-n4cnnc4)cc23)C1 | 93 | 7.8 | 9 | –
c1ccc(CO[C@H]2CCN(CCc3c[nH]c4ccc(-n5cnnc5)cc34)C2)cc1 | 275 | 31 | 20 | –
c1cncc(CNC[C@@H]2CCN(CCc3c[nH]c4ccc(-n5cnnc5)cc34)C2)c1 | 62 | – | 3.8 | –
c1ccc(COC[C@@H]2CCCN2CCc2c[nH]c3ccc(-n4cnnc4)cc23)cc1 | 2.7 | – | 0.81 | –
C[C@@H](c1ccccc1)N(C)C[C@@H]1CCN(CCc2c[nH]c3ccc(Cn4cncn4)cc23)C1 | 87 | 4.5 | 0.7 | –
C=CCNC[C@@H]1CCN(CCc2c[nH]c3ccc(-n4cnnc4)cc23)C1 | 325 | – | 17 | –
CC(C)(NC[C@@H]1CCN(CCc2c[nH]c3ccc(-n4cnnc4)cc23)C1)c1ccccc1 | 39 | 0.3 | 1 | –
OC[C@@H]1CCN(CCc2c[nH]c3ccc(-n4cnnc4)cc23)C1 | 93 | – | 26 | –
c1ccc(CNC[C@@H]2CCN(CCc3c[nH]c4ccc(-n5cnnc5)cc34)C2)cc1 | – | 0.8 | – | IC50 [4]: 5.4 nM; Plasma concentration (Rattus norvegicus [5]): < 5 ng/mL
c1ccc(COC[C@@H]2CCN(CCc3c[nH]c4ccc(-n5cnnc5)cc34)C2)cc1 | 85 | – | – | –
c1cc(CNC[C@@H]2CCN(CCc3c[nH]c4ccc(-n5cnnc5)cc34)C2)ccn1 | 110 | 9.5 | 8.5 | –
CN(Cc1ccccc1)C[C@@H]1CCN(CCc2c[nH]c3ccc(C[C@H]4COC(=O)N4C)cc23)C1 | 69 | 3.2 | 1.7 | –
C[C@H](NC[C@@H]1CCN(CCc2c[nH]c3ccc(-n4cnnc4)cc23)C1)c1ccccc1 | 41 | 0.63 | 0.45 | –
c1ccc(CCNC[C@@H]2CCN(CCc3c[nH]c4ccc(-n5cnnc5)cc34)C2)cc1 | 125 | 6.2 | 2.6 | –
c1ccc(NC[C@@H]2CCN(CCc3c[nH]c4ccc(-n5cnnc5)cc34)C2)cc1 | 87 | – | 9.1 | –
C[C@H](NC[C@@H]1CCN(CCc2c[nH]c3ccc(Cn4cncn4)cc23)C1)c1ccccc1 | 305 | 3 | 2.5 | –
CN(Cc1ccccc1)C[C@@H]1CCCN1CCc1c[nH]c2ccc(-n3cnnc3)cc12 | 15 | 3 | 0.8 | –
c1ccc(CNC[C@H]2CCN(CCc3c[nH]c4ccc(-n5cnnc5)cc34)C2)cc1 | 47 | – | – | –
O=C1N[C@@H](Cc2ccc3[nH]cc(CCN4CC[C@@H](CNCc5ccccc5)C4)c3c2)CO1 | 49 | 1.7 | 0.35 | IC50 [4]: 17 nM; IC50 [6]: 49 nM; IC50 [7]: 0.35 nM; Plasma concentration (Rattus norvegicus [8]): < 2 ng/mL and 4 ng/mL; IC50 [9]: 3000 nM

Structure (SMILES) | IC50 [1] [nM] | EC50 [2] [nM] | IC50 [3] [nM] | also measured
CNS(=O)(=O)Cc1ccc2[nH]cc(CCN3CC[C@@H](CNCc4ccccc4)C3)c2c1 | 62 | 3.5 | 1.1 | IC50 [4]: 41 nM; IC50 [6]: 62 nM; IC50 [7]: 1.1 nM; IC50 [9]: 5800 nM
c1cc(CNC[C@@H]2CCN(CCc3c[nH]c4ccc(-n5cnnc5)cc34)C2)co1 | 12 | 1.3 | 0.45 | –
CC(=O)Nc1ccc(CNC[C@@H]2CCN(CCc3c[nH]c4ccc(-n5cnnc5)cc34)C2)cc1 | 165 | 10 | 12 | –
C[C@H](NC[C@@H]1CCN(CCc2c[nH]c3ccc(C[C@H]4COC(=O)N4)cc23)C1)c1ccccc1 | 49 | 0.5 | 0.3 | IC50 [4]: 8.7 nM; IC50 [6]: 50 nM; IC50 [7]: 0.3 nM; IC50 [9]: 2200 nM
C[C@@H](NC[C@@H]1CCN(CCc2c[nH]c3ccc(-n4cnnc4)cc23)C1)c1ccccc1 | 74 | 2.1 | 0.72 | –
CN(Cc1ccccc1)C[C@@H]1CCN(CCCc2c[nH]c3ccc(-n4cnnc4)cc23)C1 | 59 | – | 4.2 | –
CC(=O)N(Cc1ccccc1)C[C@@H]1CCN(CCc2c[nH]c3ccc(-n4cnnc4)cc23)C1 | 11 | – | 1.1 | –
c1ccc(COC[C@H]2CCCN2CCc2c[nH]c3ccc(-n4cnnc4)cc23)cc1 | 575 | – | 95 | –
c1cc2[nH]cc(CCN3CCC3)c2cc1-n1cnnc1 | 4.4 | – | 1.1 | –
c1cc2[nH]cc(CCN3CCCC3)c2cc1-n1cnnc1 | 28 | 2.3 | 3.1 | –
CN(C)CCc1c[nH]c2ccc(-n3cnnc3)cc12 | 1.3 | 0.4 | – | –
c1ccc(COC[C@@H]2CCN(CCCc3c[nH]c4ccc(-n5cnnc5)cc34)C2)cc1 | 33 | – | 2.1 | –
c1ccc(CNC[C@@H]2CCN(CCc3c[nH]c4ccc(Cn5cncn5)cc34)C2)cc1 | 260 | 4.9 | 3.2 | Plasma concentration (Rattus norvegicus [5]): < 25 ng/mL and 55 ng/mL
c1ccc(CNC[C@@H]2CCN(CCc3c[nH]c4ccc(-n5cnnc5)cc34)C2)nc1 | 48 | – | 3.6 | –
c1coc(CNC[C@@H]2CCN(CCc3c[nH]c4ccc(-n5cnnc5)cc34)C2)c1 | 20 | 2.8 | 1.5 | –
CN(Cc1ccccc1)[C@@H]1CCN(CCc2c[nH]c3ccc(-n4cnnc4)cc23)C1 | – | – | 37 | –
CN(Cc1ccccc1)C[C@@H]1CCN(CCc2c[nH]c3ccc(Cn4cncn4)cc23)C1 | 575 | 11 | 7.7 | Plasma concentration (Rattus norvegicus [5]): 39 ng/mL and 114 ng/mL
CN(Cc1ccccc1)C[C@@H]1CCN(CCc2c[nH]c3ccc(-n4cnnc4)cc23)C1 | 32 | 1.5 | – | –
